Data published in ChEMBL document CHEMBL1124458, “Electrophilic derivatives of purines as irreversible inhibitors of A1 adenosine receptors” (J Med Chem, 1989).

Key:
[1] = target: T1, Adenosine receptor A1 (Rattus norvegicus) (UniProt P25099); experiment: Inhibition of [125I]-APNEA binding to adenosine A1 receptor of rat brain at 50 nM
T1 sequence (whole entry): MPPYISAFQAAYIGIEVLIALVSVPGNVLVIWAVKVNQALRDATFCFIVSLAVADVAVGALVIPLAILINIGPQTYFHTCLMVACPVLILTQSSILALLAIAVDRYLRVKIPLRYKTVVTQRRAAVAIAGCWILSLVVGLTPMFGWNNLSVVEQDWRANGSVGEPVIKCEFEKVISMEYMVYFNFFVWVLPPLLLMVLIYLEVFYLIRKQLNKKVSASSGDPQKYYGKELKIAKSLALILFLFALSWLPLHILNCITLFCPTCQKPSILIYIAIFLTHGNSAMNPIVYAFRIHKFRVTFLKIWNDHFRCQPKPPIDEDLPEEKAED
Method in brief: (§1)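 Adenosine deaminase-treated rat cerebral cortex membranes were exposed to the ligand for 45 min at 37 °C. They were washed three times, held in buffer with 10⁻⁴ M IBMX for 18 h at 25 °C, washed and re-treated with deaminase. Residual sites were measured by 125I-APNEA saturation (0.1–2.5 nM) against untreated membranes carried through the same procedure.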

Adenosine receptor A1 [2] = target: T2, Adenosine receptor A1 (Rattus norvegicus, UniProt P25099); experiment: Affinity for adenosine A1 receptor using [3H]N6-(phenylisopropyl)adenosine (R)-[3H]-PIA as a radioligand in rat brain.; type: tissue-based
T2 sequence (P25099 whole entry): T1 sequence (whole entry)

Adenosine A2 receptor [3] = target: T3, Adenosine A2 receptor (Rattus norvegicus, UniProt P29276+P30543); experiment: Inhibitory affinity for Adenosine A2 receptor using [3H]N-ethyladenosine-5'-uronamide; type: protein assay
[4] = target: Adenosine receptors; A1 & A2 (Rattus norvegicus) (UniProt P29276+P25099+P30543); experiment: Relative affinities for Adenosine A2 and Adenosine A1 receptors; type: protein assay
Adenosine receptor A1 [5] = target: T2, Adenosine receptor A1; experiment: Affinity for adenosine A1 receptor using [3H]-N6 -(phenylisopropyl)-adenosine (R)-[3H]-PIA in rat brain.; type: tissue-based
Method in brief: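 Rat cerebral cortex membranes were incubated with 1 nM (R)-[3H]PIA and a range of competitor concentrations. Each point was run in triplicate, in at least three separate experiments.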

Adenosine receptor A1 [6] = target: T4, Adenosine receptor A1 (Bos taurus, UniProt P28190); experiment: Affinity for Adenosine A1 receptor using [125I]APNEA in calf brain.
T4 sequence (P28190 whole entry): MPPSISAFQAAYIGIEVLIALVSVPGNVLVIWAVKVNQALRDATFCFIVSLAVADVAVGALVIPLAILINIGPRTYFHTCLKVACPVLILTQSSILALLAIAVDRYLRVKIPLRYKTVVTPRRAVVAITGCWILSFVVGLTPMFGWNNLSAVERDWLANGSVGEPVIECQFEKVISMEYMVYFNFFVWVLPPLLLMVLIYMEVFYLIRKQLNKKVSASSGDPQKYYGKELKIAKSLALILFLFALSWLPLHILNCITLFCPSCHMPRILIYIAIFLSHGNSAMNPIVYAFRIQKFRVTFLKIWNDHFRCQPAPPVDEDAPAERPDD
Method in brief: (§2)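 Bovine cerebral cortex membranes were pretreated with adenosine deaminase (0.5 unit/mL, 20 min, 37 °C). Membranes (40 µg) were incubated with 125I-APNEA and competitor for 1 h at 37 °C. Separation was by dilution in cold Tris-HCl/MgCl2/EDTA buffer, pH 8.26, with 0.02% Chaps, then glass-filter filtration and gamma counting. Nonspecific binding was defined with 10⁻⁵ M (R)-PIA.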

Adenosine A2 receptor [7] = target: T3, Adenosine A2 receptor; experiment: Inhibition of [3H]N-ethyladenosine-5'-uronamide binding to Adenosine A2 receptor of rat striatal membrane
[8] = target: T1, Adenosine receptor A1 (Rattus norvegicus); details: 50 nM
[9] = target: T1, Adenosine receptor A1 (Rattus norvegicus); experiment: Percentage inhibition of [125I]APNEA binding to adenosine A1 receptor from rat brain after 45 min incubation at 500 nM; method in brief: as §1
[10] = target: T1, Adenosine receptor A1 (Rattus norvegicus); experiment: Percentage inhibition of [125I]-APNEA binding to Adenosine A1 receptor from rat brain after 45 min incubation at 50 nM
Method in brief: (§3)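 Rat cerebral cortex membranes pretreated with adenosine deaminase (0.5 unit/mL, 20 min, 37 °C). Incubated with ligand at the stated concentration for 45 min at 37 °C, then washed three times in Tris/MgCl2/EDTA buffer pH 8.26 with 0.02% Chaps. Then 10⁻⁴ M IBMX for 18 h at 25 °C, washed twice and deaminase-treated again. Untreated membranes went through every step as controls.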

[11] = target: T1, Adenosine receptor A1 (Rattus norvegicus); details: 5 nM
[12] = target: T1, Adenosine receptor A1 (Rattus norvegicus); details: 5 nM; remark: listed apart in the source
[13] = target: T1, Adenosine receptor A1 (Rattus norvegicus); experiment: Percentage inhibition of [125I]-APNEA binding to adenosine A1 receptor from rat brain after 45 min incubation at 50 nM; method in brief: as §1
[14] = target: T1, Adenosine receptor A1 (Rattus norvegicus); experiment: Percentage inhibition of [125I]APNEA binding to adenosine A1 receptor from rat brain after 45 min incubation at 1 nM
Method in brief: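 Rat cerebral cortex membranes, pretreated with adenosine deaminase (0.5 unit/mL, 20 min, 37 °C), incubated with ligand 45 min at 37 °C. Washed three times in Tris/MgCl2/EDTA buffer pH 8.26 with 0.02% Chaps, then 10⁻⁴ M IBMX 18 h at 25 °C to strip reversible ligand. Washed, deaminase-treated again, then 125I-APNEA saturation binding (0.1–2.5 nM; nonspecific 10⁻⁵ M R-PIA). Inhibition is relative to untreated membranes carried through the same steps.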

[15] = target: T1, Adenosine receptor A1 (Rattus norvegicus); experiment: Percentage inhibition of [125I]APNEA binding to adenosine A1 receptor from rat brain after 45 min incubation at 10 nM; method in brief: as §3
[16] = target: T1, Adenosine receptor A1 (Rattus norvegicus); experiment: Percentage inhibition of [125I]APNEA binding to Adenosine A1 receptor from rat brain after 45 min incubation at 10 nM; method in brief: as §3
Adenosine receptor A1 [17] = target: T4, Adenosine receptor A1; experiment: Affinity for Adenosine A1 receptor using [N6-[(3-[125I]-iodo-4-aminophenyl)ethyl]adenosine in calf brain; type: tissue-based; method in brief: as §2

SMILES	inhibition [1] [%]	Ki (Adenosine receptor A1 [2]) [nM]	Ratio [4]	Ki (Adenosine A2 receptor [7]) [nM]	also measured
CCCn1c(=O)c2nc(-c3ccc(OCC(=O)NCCNC(=O)CNC(=O)CCCN4C(=O)C=CC4=O)cc3)[nH]c2n(CCC)c1=O	9	–	–	–	–
CCCn1c(=O)c2nc(-c3ccc(OCC(=O)NCCNC(=O)CCCN4C(=O)C=CC4=O)cc3)[nH]c2n(CCC)c1=O	15	37.8	–	–	–
O=C(CBr)NCCNC(=O)Cc1ccc(NC(=O)Cc2ccc(Nc3ncnc4c3ncn4C3O[C@H](CO)[C@@H](O)[C@H]3O)cc2)cc1 (stereo partly drawn)	38	8.3	76	–	Ki (Adenosine A2 receptor [3]): 202 nM
COc1ccc(NC(=S)NCCNC(=O)Cc2ccc(NC(=O)Cc3ccc(Nc4ncnc5c4ncn5C4O[C@H](CO)[C@@H](O)[C@H]4O)cc3)cc2)cc1 (stereo partly drawn)	–	–	–	–	Ki (Adenosine receptor A1 [5]): 8.52 nM
CCCn1c(=O)c2nc(-c3ccc(OCC(=O)NCCNC(=O)C/N=C(\S)Nc4ccc(N=C=S)cc4)cc3)[nH]c2n(CCC)c1=O	50	–	69	–	Ki (Adenosine A2 receptor [3]): 472 nM
CCCn1c(=O)c2nc(-c3ccc(OCC(=O)NCCNC(=O)CCSSc4ccccn4)cc3)[nH]c2n(CCC)c1=O	3	–	–	–	–
CCCn1c(=O)c2[nH]c(-c3ccc(OCC(=O)NCCNC(=O)c4ccc(CBr)cc4)cc3)nc2n(CCC)c1=O	–	–	–	–	Ki (Adenosine receptor A1 [6]): 10.1 nM
CCCn1c(=O)c2nc(-c3ccc(OCC(=O)NCCNC(=O)Cc4ccc(N/C(S)=N/c5ccc(N=C=S)cc5)cc4)cc3)[nH]c2n(CCC)c1=O	–	–	26.2	655	inhibition [8]: 20%
O=C(Cc1ccc(NC(=O)Cc2ccc(Nc3ncnc4c3ncn4C3O[C@H](CO)[C@@H](O)[C@H]3O)cc2)cc1)NCCN=C=S (stereo partly drawn)	–	4.5	–	–	Ki (Adenosine receptor A1 [6]): 4.2 nM
CCCn1c(=O)c2nc(-c3ccc(OCC(=O)NCCN=C(S)Nc4ccc(N=C=S)cc4)cc3)[nH]c2n(CCC)c1=O	29	–	48.6	321	inhibition [9]: 73%; inhibition [10]: 63%
O=C(Cc1ccc(NC(=O)Cc2ccc(Nc3ncnc4c3ncn4C3O[C@H](CO)[C@@H](O)[C@H]3O)cc2)cc1)NCC/N=C(\S)Nc1ccc([N+](=O)[O-])cc1 (stereo partly drawn)	–	1.97	–	–	–
CCCn1c(=O)c2nc(-c3ccc(OCC(=O)NCCN=C(S)Nc4ccc([N+](=O)[O-])cc4)cc3)[nH]c2n(CCC)c1=O	–	15.9	–	–	–
Cc1ccc(NC(=S)NCCNC(=O)Cc2ccc(NC(=O)Cc3ccc(Nc4ncnc5c4ncn5C4O[C@H](CO)[C@@H](O)[C@H]4O)cc3)cc2)cc1 (stereo partly drawn)	–	3.72	–	–	–
CCCn1c(=O)c2nc(-c3ccc(OCC(=O)NCCN=C(S)Nc4cccc(N=C=S)c4)cc3)[nH]c2n(CCC)c1=O	–	–	144	343	inhibition [11]: 49%; inhibition [12]: 67%; inhibition [9]: 94%
O=C(Cc1ccc(NC(=O)Cc2ccc(Nc3ncnc4c3ncn4C3O[C@H](CO)[C@@H](O)[C@H]3O)cc2)cc1)NCCNC(=S)Nc1cccc(N=C=S)c1 (stereo partly drawn)	–	0.867	–	–	–
CCCn1c(=O)c2nc(-c3ccc(OCC(=O)NCCNC(=O)CCCCCCC(=O)ON4C(=O)CCC4=O)cc3)[nH]c2n(CCC)c1=O	32	–	–	207	–
CCCn1c(=O)c2nc(-c3ccc(OCC(=O)NCCNC(=O)c4ccc(CBr)cc4)cc3)[nH]c2n(CCC)c1=O	15	–	–	–	–
CCCn1c(=O)c2nc(-c3ccc(OCC(=O)NCCNS(=O)(=O)c4cccc(S(=O)(=O)Cl)c4)cc3)[nH]c2n(CCC)c1=O	–	–	42	105	inhibition [13]: 23%
O=C(Cc1ccc(NC(=O)Cc2ccc(Nc3ncnc4c3ncn4C3O[C@H](CO)[C@@H](O)[C@H]3O)cc2)cc1)NCC/N=C(\S)Nc1ccc(N=C=S)cc1 (stereo partly drawn)	–	–	–	191	inhibition [14]: 39%; inhibition [15]: > 80%; inhibition [16]: > 80%
CCCn1c(=O)c2[nH]c(-c3ccc(OCC(=O)NCCNC(=O)CCCCCCC(=O)ON4C(=O)CCC4=O)cc3)nc2n(CCC)c1=O	–	–	–	–	Ki (Adenosine receptor A1 [17]): 23 nM
